Test results from paper PMC13252795 (International journal for parasitology, 2017).
pEC50: −log10 of the molar value.

Experiments:
[1] = biological target: recombinant BbCDPK1 (rBbCDPK1) (Besnoitia besnoiti, UniProt A0A290U7L2); test: BbCDPK1 enzymatic activity inhibition, Kinase-Glo luciferase assay; assay type: biochemical
Marc-145 cells = test: Mammalian cell toxicity, XTT cell viability assay; assay type: cell-based; settings: uninfected Marc-145 cells, 5 μM, 72 h
In short: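 Exponential-phase Marc-145 cells were seeded at 2 × 10^5 cells/mL together with test compound dissolved in DMSO, in quadruplicate, and grown 72 h at 37 °C in humidified 5% CO2. XTT reagent was then added for 4 h, and […]. Percent growth inhibition was calculated relative to the DMSO vehicle.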

[2] = system: B. besnoiti tachyzoites (Bb-Spain1) in Marc-145 cells; test: Short term dose-response assays, EC50 and EC99 determination by qPCR; assay type: cell-based, Besnoitia besnoiti
[3] = system: B. besnoiti tachyzoites (Bb-Spain1) in HFF cells; test: Transmission electron microscopy of B. besnoiti-infected HFF treated with BKIs; assay type: cell-based, Besnoitia besnoiti; settings: 5 μM, HFF cells, 4, 6 and 8 days; listed as BKI-1294
[4] = cattle; ref Huang et al., 2015; Schaefer et al., 2016; Hulverson et al., 2017; cited from earlier work

CCOc1ccc2cc(-c3nn(CC4CCN(C)CC4)c4ncnc(N)c34)ccc2c1 [Compound 1294]
IC50 values against BbCDPK1 (in words) [1]: lower nanomolar range
Percentage of cytotoxicity compared to DMSO-treated negative control (Marc-145 cells): 5.2%
EC99 (B. besnoiti) ([2]; BKI added at 0 hpi, 3-day proliferation assay, qPCR, Marc-145 cells): 2.38 µM
pEC50 ([2]; Besnoitia besnoiti, MARC145, 72 h, read-out: EC50 (B. besnoiti)): 7.35
Effect on ultrastructure of tachyzoites (TEM) [3]: formed multinucleated complexes
Plasma levels achieved [4]: up to 5 μM
